Results on 3 molecules are retold here after ChEMBL document CHEMBL1799968, “Dimethyl-diphenyl-propanamide derivatives as nonsteroidal dissociated glucocorticoid receptor agonists” (J Med Chem, 2010).

For orientation: inhibition in vivo means the change of the read-out against control, counted positive when it falls. By ED50 is commonly meant the dose at which the effect has come halfway, by size or by number of responders.

For data set [1], the system named is Rattus norvegicus. As to the kind of experiment: Antiinflammatory activity against carrageenan-induced paw edema Sprague-Dawley rat model assessed as inhibition of hind paw swelling at 50 mg/kg administered as po single dose after 5 hrs post carrageenan challenge. The class given is functional. The gist of the method: (§1)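 Male SD rats, fasted overnight plus up to 6 h more. Baseline hind paw volume taken by water plethysmometer. A single oral dose was given in a biologically acceptable medium. 2 h later, under anaesthesia, 1% carrageenan in PBS was injected subcutaneously into both hind paws. Volume was read 3 h post challenge, and swelling was taken as post-challenge minus baseline.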
For orientation: Carrageenan injected into the paw causes an acute inflammation.

The test system of data set [2] is Rattus norvegicus. Description: Antiinflammatory activity in po dosed carrageenan-induced paw edema Sprague-Dawley rat model assessed as inhibition of hind paw swelling after 5 hrs post carrageenan challenge. The class given is functional. The gist of the method: as §1
Data set [3] has as its system Rattus norvegicus. As to the kind of experiment: Toxicity in carrageenan-induced paw edema Sprague-Dawley rat model assessed as increase in blood glucose level at 50 mg/kg, po measured […] by glucometer. The class given is organism-based. The arrangement: dose 50 mg/kg, route oral. The settings on record: in vivo. The gist of the method: (§2)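 Carrageenan paw edema rats (male SD, fasted, single oral dose, carrageenan 2 h postdose). Blood glucose was read by glucometer on tail-nick samples, at baseline and 5 h after dosing.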

Data set [4] concerns Rattus norvegicus. Description: Serum concentration in fasted Sprague-Dawley rat at 7.5 mg/kg, po after 6 hrs. As to conditions: in vivo.
Data set [5] relates to Rattus norvegicus. Description: Serum concentration in fasted Sprague-Dawley rat at 15 mg/kg, po after 6 hrs. The settings on record: in vivo.
For data set [6], the system named is Rattus norvegicus. Description: Toxicity in fasted Sprague-Dawley rat assessed as induction of TAT activity in liver homogenates at 7.5 to 30 mg/kg, po after 6 hrs. The class given is organism-based. The arrangement: dose 7.5-30 mg/kg, route oral. As to conditions: in vivo. The gist of the method: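 Male SD rats, fasted, single oral dose. Liver was biopsied 6 h postdose, snap frozen, homogenised in 150 mM KCl and centrifuged. Protein-normalised supernatants were assayed for TAT activity, read as OD at 340 nm. Values are given as % of TAT activity in prednisolone-treated (30 mg/kg) rats.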

For data set [7], the system named is Rattus norvegicus. Description: Serum concentration in fasted Sprague-Dawley rat at 30 mg/kg, po after 6 hrs. The settings on record: in vivo.
For data set [8], the system named is Rattus norvegicus. Description: Antiinflammatory activity against carrageenan-induced paw edema Sprague-Dawley rat model assessed as inhibition of hind paw swelling at 30 mg/kg, po measured after 5 hrs post carrageenan challenge. The class given is functional. As to conditions: Rattus norvegicus, Sprague-Dawley, po, 5 h. The gist of the method:
as §1

Data set [9] deals with Rattus norvegicus. As to the kind of experiment: Toxicity in carrageenan-induced paw edema Sprague-Dawley rat model assessed as increase in blood glucose level at 30 mg/kg, po measured […] by glucometer. The class given is organism-based. Set-up: dose 30 mg/kg, route oral. The settings on record: in vivo. The gist of the method:
as §2

Data set [10] deals with Rattus norvegicus. As to the kind of experiment: Antiinflammatory activity against carrageenan-induced paw edema Sprague-Dawley rat model assessed as inhibition of hind paw swelling at 100 mg/kg, po measured after 5 hrs post carrageenan challenge. The class given is functional. The gist of the method:
as §1

Data set [11] concerns Rattus norvegicus. As to the kind of experiment: Toxicity in carrageenan-induced paw edema Sprague-Dawley rat model assessed as increase in blood glucose level at 100 mg/kg, po measured […] by glucometer. The settings on record: in vivo. Set-up: dose 100 mg/kg, route oral. The class given is organism-based. The gist of the method:
as §2

The structures appear in SMILES notation. Where only a bound is given, the exact number is not on record here.

In the case of `CC(C)(C(=O)Nc1nccs1)[C@@H](c1ccccc1)c1ccc(O)c(F)c1`, the inhibition in vivo at 50 mg/kg in the data set with Rattus norvegicus [1] was determined as 61%. In the data set on Rattus norvegicus [2], the Activity entry is “Dose-dependent effect” and the ED50 was determined as 45 mg/kg. Further, in the data set on Rattus norvegicus [3], the Activity is reported as under 1%.
As for `CC(C)(C(=O)Nc1nncs1)[C@H]1c2ccccc2Oc2cc(O)ccc21`, the serum concentration is 59 nM in the data set with Rattus norvegicus [4], 157 nM with Rattus norvegicus [5] and 311 nM with Rattus norvegicus [7]. Besides, the Activity entry in the data set with Rattus norvegicus [6] was “Non-toxic”; in the data set on Rattus norvegicus [2], “Dose-dependent effect”; in the data set with Rattus norvegicus [9], under 1%. Besides, the inhibition in vivo at 30 mg/kg with Rattus norvegicus [8] is 56%. Moreover, the ED50 in the data set with Rattus norvegicus [2] is 44 mg/kg.
For the molecule `CC(C)(C(=O)Nc1nccs1)[C@@H](c1ccccc1)c1ccc(O)cc1`, the inhibition in vivo at 100 mg/kg in the data set with Rattus norvegicus [10] was 46%. In the data set with Rattus norvegicus [11], the Activity entry is reported as “Non-toxic”.
